For one assay, the target named is HIV-1 RT Tyr501Trp (Human immunodeficiency virus type 1 group M subtype B, UniProt P03366, Y1100W). Kind of assay: FRET-based RNase H assay, Tyr501Trp RT. Type of assay: biochemical.
A further assay concerns the target HIV-1 RT Tyr501Az-Phe (Human immunodeficiency virus type 1, UniProt P03366, Y1100X). In words: FRET-based RNase H assay, Tyr501Az-Phe RT. The assay is classed as biochemical.
For assay [1], the target named is HIV-1 RT DNA polymerase activity (Human immunodeficiency virus type 1, UniProt P03366). In words: DNA polymerase activity in the absence of pyrophosphorolysis. The assay is classed as biochemical. The following applies: 50 μM, data not shown.
Assay [2] deals with wild-type RT / RNA-DNA hybrid complex. Kind of assay: Electrophoretic mobility shift analysis, wild-type RT on RNA/DNA hybrid. The following applies: 50 μM; gel-mobility shift. The assay is classed as binding, HIV-1. A digest of the protocol: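 Mobility-shift assay: RT 250 nM with RNA/DNA hybrid 50 nM (14 nt RNA–8 nt DNA chimera annealed to 22 nt DNA, mimicking tRNA primer removal) in 50 mM Tris/HCl pH 7.8, 50 mM NaCl. Test compound 0.6–50 μM. Complexes resolved by nondenaturing electrophoresis and detected by autoradiography.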
(Mobility shift assays separate free from complexed probe on a gel.)

In another assay the target is Thr473Cys RT (Human immunodeficiency virus type 1 group M subtype B, UniProt P03366, T1072C). Kind of assay: RNase H inhibition, Thr473Cys RT. The assay is classed as biochemical, HIV-1. The following applies: Thr473 replaced with cysteine.
The subject of assay [3] is HIV-1 RT variant with Cys38 and Cys280 removed from p66 and p51. Kind of assay: RNase H inhibition, RT variant lacking Cys38 and Cys280. The following applies: Cys38 and Cys280 removed from both subunits. The assay is classed as biochemical.
The target in another assay is p66^501BpF/p51 RT (Human immunodeficiency virus type 1, UniProt P03366, Y1100X). Kind of assay: FRET-based RNase H assay, Tyr501Bp-Phe RT. Conditions: for IC50: IC50, RNase H activity, Tyr501Bp-Phe RT. The assay is classed as biochemical, HIV-1.
Assay [4] concerns the target HIV-1 RT RNase H activity (wild type p66/p51) (Human immunodeficiency virus type 1, UniProt P03366). Kind of assay: FRET-based RNase H assay, wild-type HIV-1 RT. The assay is classed as biochemical.
In the next assay the test system is HIV-1 RNase H activity. In words: Yonetani–Theorell analysis of RNase H inhibition. Type of assay: biochemical. Conditions: NSC727447 0.25–16 μM, β-thujaplicinol 0.1–0.4 μM; substrate 250 nM, enzyme 4 nM. The procedure, abridged:
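FRET RNase H assay: 18-nt 3'-fluorescein RNA annealed to 5'-dabcyl DNA (250 nM), enzyme 4 nM. Test compound at 0, 0.25, 0.5, 1, 2, 4, 8, 16 μM, each at β-thujaplicinol 0, 0.1, 0.2, 0.4 μM. Substrate added to start; fluorescence followed for 60 min. Inverse rate (ΔRFU/min) fitted to the Yonetani–Theorell equation to obtain interaction term γ.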

Several values for one entry are separate records, joined by “and”; a condition that tells them apart may be missing. Equal values may be shown once. Read-outs that look alike come from different tables or passages of the source.

The IC50 is the concentration needed to halve the response being measured. Regarding `NC(=O)c1c(N)sc2c1CCCCC2` [NSC727447, 2-amino-5,6,7,8-tetrahydro-4H-cyclohepta[b]thiophene-3-carboxamide], the 50% inhibitory concentration (IC50) against HIV-1 RT Tyr501Trp was 70.6 µM; at HIV-1 RT Tyr501Az-Phe, 89.6 µM; at p66^501BpF/p51 RT it was 197 µM and 196 µM; in [4], 6.6 µM. In addition, the figures for the “fold decrease in inhibitor potency vs wild type” value on HIV-1 RT Tyr501Trp (Tyr501Trp RT vs wild type) and on HIV-1 RT Tyr501Az-Phe (Tyr501Az-Phe RT vs wild type) were ~ 11 fold and 14 fold, respectively. Besides, the “inhibition of DNA polymerase activity” value in [1] is recorded as “insensitive to inhibition”. Besides, in [2], the “effect on affinity of RT for RNA/DNA substrate” value is on record as “unaffected”. The “sensitivity of mutant enzyme to inhibitor vs wild type” value on Thr473Cys RT is on record as “increased sensitivity”. Moreover, the “sensitivity of mutant enzyme to inhibitor” value in [3] is “retained sensitivity”. Moreover, the “fold resistance vs wild type” value at p66^501BpF/p51 RT (p66^501BpF/p51 RT vs wild type) is given as about 30 fold. For the same molecule, the “mode of interaction with β-thujaplicinol (NSC18806), Yonetani–Theorell” value in the assay on HIV-1 RNase H activity is on record as “mutually exclusive inhibitors”.
Turning to `Cc1sc(NC(=O)c2ccco2)c(C(N)=O)c1C` [NSC727448, N-[3-(aminocarbonyl)-4,5-dimethyl-2-thienyl]-2-furancarboxamide], the half-inhibitory concentration (IC50) is about 220 µM against p66^501BpF/p51 RT and about 5.5 µM in assay [4].
Regarding `CC(C)c1ccc(O)c(=O)c(O)c1` [β-thujaplicinol, reference compound], in [4], inhibition was half-maximal at 0.25 ± 0.023 µM (IC50).
As to manicol [reference compound], in [4] (read-out: IC50, RNase H activity, wild-type RT, FRET substrate), the IC50 came out at 0.6 ± 0.09 µM.

For the origin of these results see PMC2941776 (ACS chemical biology, 2008).
